Results: ChEMBL document CHEMBL1126114, “A novel orally active inhibitor of IL-1 generation: synthesis and structure-activity relationships of 3-(4-hydroxy-1-naphthalenyl)-2-propenoic acid derivatives” (J Med Chem, 1992)
Values joined by “and” are separate entries in the source; they are usually repeats but may differ in a detail not shown here. Equal values may be shown once.

Experiments:
Type in all cases: functional
Rattus norvegicus [1] = assay: In vivo percent inhibition of IL-1 generation in rat CMC-LPS air pouch model at 100 uM concentration (local administration)
Method in brief: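 Rat air pouch: 10 mL air s.c. into the dorsum, 2% CMC-Na in saline 24 h later, then LPS 5 ng 24 h after CMC. Compound given locally in 5% EtOH-RPMI with 30% autologous serum, 100 μM final in exudate, at 30 min before and just before LPS. Exudate IL-1 (extra- plus intracellular) read by LAF at 4 h. n=5; % inhibition ± SEM.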

Rattus norvegicus [2] = species on record: Rattus norvegicus; assay: In vitro inhibitory activity against IL-1 generation by using rat exudated macrophages
Method in brief: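 Fisher rat peritoneal exudate cells collected 4 days after i.p. 2.5% glycogen. Cells adhered 1.5 h at 37 °C in 1% normal rat serum. Adherent macrophages stimulated with LPS 1 ng/mL for 4 h ± compound. Intracellular IL-1 read by LAF assay against a recombinant human IL-1α curve. IC50 by least squares; mean of duplicates.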

Homo sapiens = species on record: Homo sapiens; assay: In vitro inhibitory activity against IL-1 generation by using human monocyte
Method in brief: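 Healthy-donor peripheral mononuclear cells, adhered 1.5 h in RPMI 1640 with 10% heat-inactivated autologous serum. Adherent monocytes then stimulated with LPS 1 μg/mL for 16–18 h in 1% autologous serum with 0.1% ethanol, ± drug. Extra- plus intracellular IL-1 read by LAF assay against a recombinant human IL-1β curve. IC50 by least squares; mean of ≥2 experiments.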

Rattus norvegicus [3] = assay: Compound was evaluated in vivo for the percent inhibition of IL-1 generation in rat CMC-LPS air pouch model at 50 mg/Kg concentration (oral administration)
Method in brief: (§1)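 Rat CMC-LPS air pouch: air s.c., 2% CMC-Na 24 h later, LPS 5 ng 24 h after that. Compound given orally in 0.5% methyl cellulose 2 h before LPS. Exudate collected at 4 h; IL-1 (extra- plus intracellular) read by LAF assay against a recombinant human IL-1α curve.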

Rattus norvegicus [4] = assay: Compound was evaluated in vivo for the percent inhibition of IL-1 generation in rat CMC-LPS air pouch model at 200 mg/Kg concentration (oral administration); method in brief: as §1

Row | Structure (SMILES) | IC50 (Rattus norvegicus [2]) [nM] | IC50 (Homo sapiens) [nM] | Inhibition (Rattus norvegicus [1]) | inhibition in vivo at 50 mg/kg (Rattus norvegicus [3]) [%] | inhibition in vivo at 200 mg/kg (Rattus norvegicus [4]) [%]
1 | CCc1cccc2c(/C=C(\Cc3cccs3)C(=O)O)cc(OC)c(O)c12 | 6500 | – | 44% | – | –
2 | CCc1c(OC)c(O)c2ccccc2c1/C=C/C(=O)O | > 10000 | > 10000 | <25% | – | –
3 | CCCC/C(=C\C(=O)O)c1cc(OC)c(O)c2c(CC)cccc12 | > 10000 | 5800 | 52% | – | –
4 | CCc1ccc2c(O)c(OC)cc(/C=C/C(=O)O)c2c1 | 4000 | 3900 | <25% | – | –
5 | CCCc1cccc2c(/C=C(/C)C(=O)O)cc(OC)c(O)c12 | – | – | 87% and 86% | 33 | –
6 | CCc1cccc2c(/C(C)=C\C(=O)O)cc(OC)c(O)c12 | > 10000 | – | <25% | – | –
7 | CCc1cccc2c(/C(C)=C/C(=O)O)cc(OC)c(O)c12 | > 10000 | – | <25% | – | –
8 | CCc1cccc2c(O)c(OC)cc(/C=C/C(=O)O)c12 | 5500 | 1800 | 26% | – | –
9 | CCCc1cccc2c(/C=C(\C)C(=O)O)cc(OC)c(O)c12 | – | – | 91% | < 25 | 67
10 | CCc1cccc2c(/C=C/C(=O)O)cc(OCCOC)c(O)c12 | 3500 | > 10000 | 34% | – | –
11 | CCc1c(OC)c(O)c2c(CC)cccc2c1/C=C/C(=O)O | – | > 10000 | <25% | – | –
12 | COCCCc1cccc2c(/C=C/C(=O)O)cc(OC)c(O)c12 | 6300 | – | <25% | – | –
13 | CCc1cccc2c(/C=C(\C)C(=O)O)cc(OC)c(O)c12 | – | – | 85% | – | 36
14 | CCc1ccc2c(/C=C/C(=O)O)cc(OC)c(O)c2c1 | 4100 | 4000 | <25% | – | –

Continued, in another order:

Row | IC50 (Rattus norvegicus [2]) [nM] | IC50 (Homo sapiens) [nM] | Structure (SMILES) | Inhibition (Rattus norvegicus [1]) | inhibition in vivo at 50 mg/kg (Rattus norvegicus [3]) [%] | inhibition in vivo at 200 mg/kg (Rattus norvegicus [4]) [%]
15 | 1400 | 2100 | COc1cc(/C=C(/C)C(=O)O)c2cccc(C(C)C)c2c1O | 87% and 79% | 29 | –
16 | 2500 | 5300 | CCCCCOc1cc(/C=C/C(=O)O)c2cccc(CC)c2c1O | 33% | – | –
17 | < 1000 | 2500 | COc1cc(/C=C/C(=O)O)c2cccc(C)c2c1O | <25% | – | –
18 | < 1000 | 3700 | CCCc1cccc2c(/C=C(\CC)C(=O)O)cc(OC)c(O)c12 | 91% | – | 62
19 | 1400 | 1900 | COc1cc(/C=C/C(=O)O)c2ccccc2c1O | <25% | – | –
20 | 2100 | – | CCc1cccc2c(/C=C(/Cc3ccccc3)C(=O)O)cc(OC)c(O)c12 | – | < 25 | –
21 | 1500 | 2400 | CCc1cccc2c(/C=C/C(=O)O)cc(OC)c(O)c12 | 88% | – | < 25
22 | 1900 | 6700 | CCc1cccc2c(/C=C/C(=O)O)cc(OCc3ccccc3)c(O)c12 | 39% | – | –
23 | 1400 | – | CCOc1cc(/C=C/C(=O)O)c2cccc(CC)c2c1O | 75% | – | –
24 | 2100 | – | CC/C(=C/c1cc(OC)c(O)c2c(CC)cccc12)C(=O)O | 90% and 71% | 43 | –
25 | 1400 | – | CC/C(=C\c1cc(OC)c(O)c2c(CC)cccc12)C(=O)O | 72% | – | 41
26 | 1600 | – | CCCc1cccc2c(/C=C(/Cc3ccccc3)C(=O)O)cc(OC)c(O)c12 | 91% | – | 51
27 | 1000 | < 1000 | COc1cc(/C=C(\C)C(=O)O)c2cccc(C(C)C)c2c1O | 70% | – | < 25
28 | 1000 | 1400 | COc1cc(/C=C/C(=O)O)c2cccc(C(C)C)c2c1O | 73% | – | < 25
29 | < 1000 | < 1000 | CCCc1cccc2c(/C=C(/CC)C(=O)O)cc(OC)c(O)c12 | 90% and 78% | 47 | –
30 | 2500 | – | CCc1cccc2c(/C=C(/C(=O)O)c3ccccc3)cc(OC)c(O)c12 | 42% | – | < 25
31 | 2300 | – | CCc1cccc2c(/C=C(\Cc3ccccc3)C(=O)O)cc(OC)c(O)c12 | 79% | – | < 25
32 | < 1000 | 2300 | CCCc1cccc2c(/C=C/C(=O)O)cc(OC)c(O)c12 | 91% | < 25 | 32
